# Calls of active or inactive are those of the source. No cut-off for these calls is given here.
# Assays:
# [1] = test system: Saccharomyces cerevisiae; test: Elevation of Hog1 phosphorylation Saccharomyces cerevisiae ATCC 201388 carrying pYES2-HIK1 at 25 ppm after 4 hrs in SD/-Ura medium by Western blot analysis; format: functional, organism-based
# Method in brief: (§1)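 Overnight cultures in SD/−Ura resuspended in fresh SD/−Ura and grown 4 h, then exposed 10 min to compound (25 ppm), 0.5 M NaCl, or left untreated. Soluble protein from cell extracts Western blotted with anti-p38 antibody against doubly phosphorylated T180/Y182 (phospho-Hog1) and anti-C-terminal Hog1 antibody (total Hog1). Detection by HRP-conjugated secondary antibody with ECL Plus.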
# [2] = test system: Saccharomyces cerevisiae; test: Elevation of Hog1 phosphorylation Saccharomyces cerevisiae ATCC 201388 carrying deltahog1 gene at 25 ppm after 4 hrs in SD/-Ura medium by Western blot analysis; format: functional, organism-based; method in brief: as §1
# [3] = test system: Saccharomyces cerevisiae; test: Elevation of Hog1 phosphorylation Saccharomyces cerevisiae ATCC 201388 carrying pYES2 at 25 ppm after 4 hrs in SD/-Ura medium by Western blot analysis; format: functional, organism-based; method in brief: as §1
# [4] = test system: Saccharomyces cerevisiae; test: Antifungal activity against Saccharomyces cerevisiae ATCC 201388 carrying pYES2 in SG/-Ura medium after 48 hrs by CLSI susceptibility test; format: functional; settings: ATCC 201388, 48 h
# Method in brief: (§2)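 CLSI M27 broth MIC, modified so that SG/−Ura served as both inoculum-preparation and test medium in place of RPMI. Uracil is omitted to select for plasmid maintenance. Read after 48 h of incubation. MIC-0 is the concentration causing 90% reduction in growth relative to the untreated control.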
# [5] = test system: Saccharomyces cerevisiae; test: Antifungal activity against Saccharomyces cerevisiae ATCC 201388 carrying pYES2-hik1-H736V in SG/-Ura medium after 48 hrs by CLSI susceptibility test; format: functional; settings: ATCC 201388, 48 h; method in brief: as §2
# [6] = test system: Saccharomyces cerevisiae; test: Antifungal activity against Saccharomyces cerevisiae ATCC 201388 carrying pYES2-hik1-D1153E in SG/-Ura medium after 48 hrs by CLSI susceptibility test; format: functional; settings: ATCC 201388, 48 h; method in brief: as §2
# [7] = test system: Saccharomyces cerevisiae; test: Antifungal activity against Saccharomyces cerevisiae ATCC 201388 carrying pYES2-hik1-H736V in SD/-Ura medium after 48 hrs by CLSI susceptibility test; format: functional; settings: ATCC 201388, 48 h
# Method in brief: (§3)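 Broth MIC following CLSI M27, except that inoculum prep and test medium used SD/−Ura in place of RPMI. Read at 48 h. MIC-0 is the concentration giving 90% growth reduction versus the untreated control.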
# [8] = test system: Saccharomyces cerevisiae; test: Antifungal activity against Saccharomyces cerevisiae ATCC 201388 carrying pYES2 in SD/-Ura medium after 48 hrs by CLSI susceptibility test; format: functional; settings: ATCC 201388, 48 h; method in brief: as §3
# [9] = test system: Saccharomyces cerevisiae; test: Antifungal activity against Saccharomyces cerevisiae ATCC 201388 carrying pYES2-hik1-D1153E in SD/-Ura medium after 48 hrs by CLSI susceptibility test; format: functional; settings: ATCC 201388, 48 h; method in brief: as §3
# [10] = test system: Saccharomyces cerevisiae; test: Antifungal activity against Saccharomyces cerevisiae ATCC 201388 carrying pYES2-HIK1 in SG/-Ura medium after 48 hrs by CLSI susceptibility test; format: functional; settings: ATCC 201388, 48 h; method in brief: as §2
# [11] = test system: Saccharomyces cerevisiae; test: Antifungal activity against Saccharomyces cerevisiae ATCC 201388 carrying pYES2-HIK1 in SD/-Ura medium after 48 hrs by CLSI susceptibility test; format: functional; settings: ATCC 201388, 48 h; method in brief: as §3
SMILES,Activity [1],Activity [2],Activity [3],MIC90 [4] [µg/mL],MIC90 [5] [µg/mL],MIC90 [6] [µg/mL],MIC90 [7] [µg/mL],MIC90 [8] [µg/mL],MIC90 [9] [µg/mL],MIC90 [10] [µg/mL],MIC90 [11] [µg/mL]
CC[C@H]1O[C@@H](/C(C)=C/[C@H](C)/C=C/[C@H]2[C@@H](C)[C@@H]2/C=C/[C@@H]2O[C@H](CC(=O)O)C[C@H](O)[C@H]2O)CC=C1C,Active,inactive,inactive,,,,,,,,
CC[C@H]1O[C@@H](/C(C)=C/[C@H](C)/C=C/[C@H]2[C@@H](C)[C@@H]2/C=C/[C@@H]2O[C@H](CC(=O)O)C[C@H](N(C)C)[C@H]2O)CC=C1C [AMBRUTICIN VS3],,,,> 32,> 32,> 32,> 32,> 32,> 32,0.5,> 32
N#Cc1c[nH]cc1-c1cccc2c1OC(F)(F)O2 [FLUDIOXONIL],,,,> 32,> 32,> 32,> 32,> 32,> 32,2,> 32
C=CC1(C)OC(=O)N(c2cc(Cl)cc(Cl)c2)C1=O (configuration not stated) [VINCLOZOLIN],,,,> 32,> 32,> 32,> 32,> 32,> 32,16,> 32

# From ChEMBL document CHEMBL1153841, “The antifungal polyketide ambruticin targets the HOG pathway” (2007)
